The list is not random: actives were taken first. Their share in the collection is about 2%.
Apaf-1 inh – inhibitors of human Apaf-1 apoptosome. O14727. reconstituted apoptosome caspase-3 activity, DEVD-Rh110 fluorescence. inhibition, % at 20 µM. 330,000 tested, 0.71% active; active = inhibition of at least 40% at 20 µM;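 also: plate controls were DMSO wells for no effect and DEVD-CHO caspase inhibitor wells for full effect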
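Material: reconstituted apoptosome with Apaf-1, cytochrome c, caspase-9, procaspase-3, dATP / Buffer or medium: pH 7.5 Hepes buffer with CHAPS, BSA, DTT / Also added: cytochrome c with DEVD-Rh110 / Schedule: compound with Apaf-1, dATP, procaspase-3 30 min, then 50 min reaction, room temperature / Technique: rhodamine 110 fluorescence at Ex 480/Em 540 nm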
PP5 primary – PP5 (human) phosphatase inhibition; AID 1987; 320,000 tested, 0.18% active; P53041; purified PP5c, OMFP substrate fluorescence; inhibition, % at 6.7 µM;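 active = inhibition above the campaign's mean inhibition across all tested compounds plus 3 SD, cut at about 9.5% in these data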;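 also: 0% = DMSO only and 100% = 100 µM cantharidin control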
CTSL1 counter – blocks F. hepatica cathepsin L1 in PFM18AAP counter-screen; recombinant F. hepatica cathepsin L1, Z-Leu-Arg-MCA fluorescence; inhibition, % at 5.96 µM; 300,000 tested, 0.49% active; AID 1906;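 active = inhibition above the mean of all tested compounds plus 3 SD, set per screening campaign, cut at about 17% in these data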;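 also: 0% = plate median of test compound wells and 100% = 1 µM Z-Phe-Ala-diazomethylketone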
PAD4 FP inh – inhibitors of human PAD4. 330,000 tested, 0.41% active. recombinant PAD4, RCA probe fluorescence polarization. AID 485272. inhibition, % at 6.36 µM. Q9UM07;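 active = percent inhibition above a cutoff equal to the mean of all tested compounds plus 3 SD, cut at about 15% in these data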;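 also: 0% = PAD4 with RCA probe and DMSO and 100% = probe without PAD4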
UCH37 inh – blocks the human deubiquitinase UCH37 | 330,000 tested, 0.33% active | inhibition, % (no concentration beside the values) | purified proteasome/UCH37, Ub-AMC cleavage fluorescence | Q9Y5K5;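 active = mean inhibition over replicate wells above about 20%, limit read from the data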;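 also: 0% = compound-free wells with enzyme and 100% = wells lacking proteasome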
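Material: human UCH37 enzyme supplied as purified proteasome complex. Measure: % inhibition of Ub-AMC cleavage fluorescence. Medium: pH 7.4 Tris-HCl (50 mM) with ovalbumin, ATP-MgCl2, DTT. Times: 30 min preincubation with enzyme, 25 min cleavage at room temperature. Detection: AMC fluorescence intensity at 355/460 nm.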
GSTO1 counter – counter-screen for RBBP9 inhibitors: inhibitors of human GSTO1; recombinant GSTO1, activity-based probe fluorescence polarization; AID 1974; P78417; inhibition, % at 5.96 µM; 300,000 tested, 1.1% active;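 active = inhibition above the campaign mean inhibition plus 3 SD, cut at about 35% in these data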;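 also: 0% = GSTO1-1 with DMSO and 100% = wells lacking GSTO1-1 enzyme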
Target sequence (P78417 whole entry, looked up): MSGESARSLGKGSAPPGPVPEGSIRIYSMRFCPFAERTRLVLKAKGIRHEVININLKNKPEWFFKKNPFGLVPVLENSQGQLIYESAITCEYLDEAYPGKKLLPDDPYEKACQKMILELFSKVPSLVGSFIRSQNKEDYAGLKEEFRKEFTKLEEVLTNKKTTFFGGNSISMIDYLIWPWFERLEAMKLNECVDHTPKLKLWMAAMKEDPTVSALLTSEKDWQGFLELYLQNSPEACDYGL
PP5 conf – confirmation of human PP5 phosphatase inhibitors | shares compounds with PP5 primary | 460 tested, 22% active | Purified PP5, fluorogenic phosphatase substrate, fluorescence | inhibition, % at 6.7 µM; in the data active = inhibition above about 9.5%
PP1 counter 3x – PP1 phosphatase inhibition, counter-screen for PP5 inhibitors. shares compounds with PP5 primary. PP1 enzyme, fluorescent phosphatase substrate. inhibition, % at 6.7 µM. 460 tested, 4% active; in the data active = inhibition above about 16%
Active calls of the source: *; i = inactive; x = no result given.

SMILES	Apaf-1 inh	PP5 primary	CTSL1 counter	PAD4 FP inh	UCH37 inh	GSTO1 counter	PP5 conf	PP1 counter 3x
Cc1ccc(/C(O)=C2\C(=O)C(=O)N(C)C2c2ccc(Br)cc2)cc1 (configuration not stated)	-2.2	10.4*	-0.1	-0.8	5.2	4.6	-6.6	-2.3
ON=Cc1ccc(-c2ccccc2)o1	x	x	x	x	4.7	x	x	x
COc1ccc(-n2nc3cc(C)c(N)cc3n2)cc1Cl	18.1	1.6	-1.3	1.2	-146.6	29.2	x	x
Oc1c(C=C2N=c3ccccc3=N2)sc(=S)n1-c1ccccc1	8.4	2.6	-3.8	-5.3	11.1	3.3	x	x
CN1C(=O)C(=O)/C(=C(/O)c2ccc(Br)cc2)C1c1ccc(F)cc1 (configuration not stated)	12.1	-1.2	6.3	-4.5	9.5	1.6	x	x
O=C(COCC(=O)Nc1cccc(C(F)(F)F)c1)Nc1cccc(C(F)(F)F)c1	16.6	10.1*	6.3	7.2	4.0	-6.0	10.2*	10.2
COC(=O)C1=C(C)N=c2sc(=Cc3cccs3)c(=O)n2C1c1cccs1 (configuration not stated)	x	x	x	x	0.7	x	x	x
COc1ccc(-c2cn(-c3ccc(Cl)cc3)c3[n+]2CCCCC3)cc1	-24.0	18.7*	0.0	-3.5	3.7	9.3	-1.7	-2.7
CC(=NNC(=S)NCCc1ccccc1)c1ccc(Cl)cc1Cl	x	x	x	x	1.9	x	x	x
COc1cccc(CSCC(=O)NCCc2ccccc2)c1OC	0.0	10.4*	-0.5	-0.7	-0.1	2.9	-4.6	-5.0
O=C(ON=C1CCN(c2ccc([N+](=O)[O-])cc2)CC1)c1ccccc1	4.3	9.7*	-0.4	-1.1	4.8	3.4	-2.8	-1.5
COC(=O)c1[nH]c(C)c(/C(O)=C2\C(=O)C(=O)N(CCN3CCOCC3)C2c2ccccc2OC)c1C (configuration not stated)	-0.7	10.8*	2.0	-6.1	11.8	4.3	0.7	-0.3
CCOc1cccc(CNCCO)c1OCc1ccc(Cl)cc1Cl	13.3	-0.8	-0.4	4.5	4.7	4.8	x	x
COC(=O)C1=C(CSc2nccn2C)NC(=O)NC1c1cc(C)ccc1C (configuration not stated)	1.5	9.9*	1.8	-2.8	5.4	4.3	-3.9	-3.9
Oc1ccc(C=NN2CCN(C3c4ccccc4-c4ccccc43)CC2)cc1O	x	x	x	x	2.8	x	x	x
CC1=NN(c2ccccc2)C(=O)/C1=C\C=C\c1ccccc1	20.6	1.4	-2.9	-0.7	x	18.4	x	x
O=C(c1ccc(Cl)cc1)C(Cn1cncn1)C(Sc1ccccc1)c1ccccc1 (configuration not stated)	21.2	3.5	1.6	1.5	-1.3	-3.2	x	x
COc1cccc(C=Nc2cc(C)on2)c1O	19.1	1.7	2.1	-3.7	4.2	6.4	x	x
CCOc1ccc(NC(=O)COC(=O)CCCc2c[nH]c3ccccc23)cc1	15.5	9.8*	-19.3	-0.3	3.8	-4.9	0.9	2.5
CCn1c(SCC(=O)OC)nc2cc(S(=O)(=O)N3CCOCC3)ccc21	-0.8	-1.5	-0.2	1.6	0.2	12.4	x	x
CCNC(=S)NS(=O)(=O)c1ccc(CC)cc1	3.4	10.0*	-1.5	-3.0	0.9	6.9	-2.8	-2.2
COc1ccc(C2N(S(=O)(=O)c3ccccc3)CCN2S(=O)(=O)c2ccc(C)cc2)cc1 (configuration not stated)	-0.6	10.0*	-4.4	2.2	4.3	-4.3	1.4	2.5
O=C(COc1cccnc1[N+](=O)[O-])c1ccc(Cl)s1	35.0	10.7*	-1.4	-4.2	4.0	35.4*	-4.2	1.8
Cc1ccc(OC(F)F)c(NC(=O)Nc2cccc(C(F)(F)F)c2)c1	13.8	13.1*	1.9	-3.0	3.5	-10.6	4.7	3.5
COc1ccc(NC(=O)C2CC(=O)N(C)C(=Nc3ccc4c(c3)OCO4)S2)cc1 (configuration not stated)	4.2	12.2*	-3.9	3.7	1.0	2.1	-1.2	0.4
